ChEMBL document CHEMBL1147465, “Nucleic acid-binding ligands identify new mechanisms to inhibit telomerase” (Bioorg Med Chem Lett, 2004)

Assays:
[1] = test system: Euplotes aediculatus; experiment: Inhibition of purified telomerase of Euplotes aediculatus at 50 uM
Method in brief: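 Endogenous telomerase purified from E. aediculatus, tested in a direct activity assay with inhibitor at 50 µM.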

[2] = test system: Tetrahymena thermophila; experiment: Inhibition of telomerase after assembly using recombinant Tetraymena thermophilia TR and TERT at 50 uM
[3] = test system: Tetrahymena thermophila; experiment: Inhibition of telomerase before assembly using recombinant Tetraymena thermophilia TR and TERT at 50 uM
[4] = biological target: Telomerase reverse transcriptase (Homo sapiens) (UniProt O14746); experiment: Inhibition of human telomerase before assembly using recombinant hTR and hTERT at 50 uM
Sequence of Telomerase reverse transcriptase (Homo sapiens) (O14746 whole entry): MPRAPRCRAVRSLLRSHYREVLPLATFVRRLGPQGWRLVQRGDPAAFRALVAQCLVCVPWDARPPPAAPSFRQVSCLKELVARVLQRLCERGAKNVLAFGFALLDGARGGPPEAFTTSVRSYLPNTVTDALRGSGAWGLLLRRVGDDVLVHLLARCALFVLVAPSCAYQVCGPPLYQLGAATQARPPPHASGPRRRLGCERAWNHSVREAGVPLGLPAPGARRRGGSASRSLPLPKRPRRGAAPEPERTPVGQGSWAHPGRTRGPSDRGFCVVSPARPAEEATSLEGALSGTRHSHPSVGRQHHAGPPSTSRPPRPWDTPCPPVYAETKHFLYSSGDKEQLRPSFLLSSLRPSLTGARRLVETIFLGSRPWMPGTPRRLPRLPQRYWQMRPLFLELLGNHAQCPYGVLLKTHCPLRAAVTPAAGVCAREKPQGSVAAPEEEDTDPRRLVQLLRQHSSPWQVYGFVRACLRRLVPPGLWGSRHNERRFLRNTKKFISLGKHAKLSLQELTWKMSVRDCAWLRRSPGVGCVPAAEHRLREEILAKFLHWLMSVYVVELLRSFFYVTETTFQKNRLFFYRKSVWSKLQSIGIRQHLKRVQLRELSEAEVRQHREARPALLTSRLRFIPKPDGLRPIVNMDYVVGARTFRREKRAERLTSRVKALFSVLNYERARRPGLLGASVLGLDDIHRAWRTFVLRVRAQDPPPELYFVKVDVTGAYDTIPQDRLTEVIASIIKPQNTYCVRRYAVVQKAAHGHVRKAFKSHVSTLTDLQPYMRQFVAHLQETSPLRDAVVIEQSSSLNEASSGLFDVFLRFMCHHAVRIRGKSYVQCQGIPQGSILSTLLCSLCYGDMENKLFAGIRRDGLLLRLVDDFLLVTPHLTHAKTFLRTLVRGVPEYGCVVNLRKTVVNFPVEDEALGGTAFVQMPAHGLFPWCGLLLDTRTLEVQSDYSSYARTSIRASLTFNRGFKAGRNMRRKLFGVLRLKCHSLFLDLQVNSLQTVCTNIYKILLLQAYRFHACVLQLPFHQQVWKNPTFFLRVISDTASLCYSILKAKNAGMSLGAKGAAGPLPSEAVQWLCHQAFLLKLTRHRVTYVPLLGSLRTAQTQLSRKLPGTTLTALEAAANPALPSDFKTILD
Method in brief: (§1)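 Telomerase reconstituted from in vitro transcribed hTR and hTERT translated in vitro in rabbit reticulocyte lysate. Line 2: ligand added to hTR plus hTERT before a 90 min assembly incubation in lysate. Line 1: ligand added to telomerase already assembled in lysate.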

[5] = biological target: Telomerase reverse transcriptase (Homo sapiens) (UniProt O14746); experiment: Inhibition of human telomerase after assembly using recombinant hTR and hTERT at 50 uM; method in brief: as §1

| Molecule | inhibition [1] [%] | inhibition [2] [%] | inhibition [3] [%] | inhibition [4] [%] | inhibition [5] [%] |
| --- | --- | --- | --- | --- | --- |
| CN(C)[C@@H]1C(O)=C(C(N)=O)C(=O)[C@@]2(O)C(O)=C3C(=O)c4c(O)cccc4[C@@](C)(O)[C@H]3C[C@@H]12 | 0 | 0 | 0 | 10 |  |
| CN[C@@H]1[C@@H](O[C@H]2O[C@H](CO)[C@@H](N)[C@H](O)[C@H]2O)OC2C[C@@H](N)[C@@H](O[C@H]3[C@H](O)[C@@H](O)[C@H](N)C[C@@H]3N)OC2[C@@H]1O (some centres undefined) | 0 | 0 | 0 | 30 |  |
| N=C(N)c1ccc(-c2cc3ccc(C(=N)N)cc3[nH]2)cc1 | 0 | 70 | 70 | 90 | 72 |
| NCC[C@H](O)C(=O)N[C@@H]1C[C@H](N)[C@@H](O[C@H]2O[C@H](CN)[C@@H](O)[C@H](O)[C@H]2O)[C@H](O)[C@H]1O[C@H]1O[C@H](CO)[C@@H](O)[C@H](N)[C@H]1O | 0 | 0 | 0 | 25 |  |
| Nc1ccc2cc3ccc(N)cc3nc2c1 | 52 | 90 | 90 | 95 | 90 |
| GENTAMICIN | 0 | 0 | 0 | 64 | 19 |
| CCN(CC)CCCC(C)Nc1c2ccc(Cl)cc2nc2ccc(OC)cc12 (centres undefined) | 75 | 80 | 93 | 82 | 50 |
| NC[C@@H]1O[C@H](O[C@H]2[C@@H](O)[C@H](O[C@@H]3[C@@H](O)[C@H](N)C[C@H](N)[C@H]3O[C@H]3O[C@H](CO)[C@@H](O)[C@H](O)[C@H]3N)O[C@@H]2CO)[C@H](N)[C@@H](O)[C@@H]1O | 0 | 0 | 0 | 60 | 29 |
| Cn1cc(NC(=O)c2cc(NC(=O)c3cc(NC=O)cn3C)cn2C)cc1C(=O)NCCC(=N)N | 75 | 0 | 0 | 10 |  |
| NC[C@@H]1O[C@H](O[C@H]2[C@@H](O)[C@H](O[C@@H]3[C@@H](O)[C@H](N)C[C@H](N)[C@H]3O[C@H]3O[C@H](CO)[C@@H](O)C[C@H]3N)O[C@@H]2CO)[C@H](N)[C@@H](O)[C@@H]1O[C@H]1O[C@H](CO)[C@@H](O)[C@H](O)[C@@H]1O | 10 | 0 | 0 | 50 | 12 |
| CN[C@@H]1C[C@H](N)[C@@H](O)[C@H](O[C@H]2O[C@H](CO)[C@H](O)[C@@H]3O[C@@]4(O[C@@H]23)O[C@H]([C@H](N)CO)[C@H](O)[C@H](O)[C@H]4O)[C@H]1O | 0 | 0 | 0 | 0 |  |
| CN[C@@H]1[C@H](O)[C@H](NC)[C@H]2O[C@@]3(O)C(=O)C[C@@H](C)O[C@H]3O[C@@H]2[C@H]1O | 0 | 0 | 0 | 0 |  |
| CN1CCN(c2ccc3[nH]c(-c4ccc5[nH]c(-c6ccc(O)cc6)nc5c4)nc3c2)CC1 | 86 | 15 | 50 | 81 | 34 |
